Screens deposited in PubChem by The Scripps Research Institute Molecular Screening Center.
A selection: hits, their analogues and other compounds. The true share with any hit is near 4.6%.
OX1R antag-1 = antagonists of human orexin 1 receptor (OX1R). Orexin/Hypocretin receptor type 1 (Homo sapiens), O43613. OX1R-expressing cells, FRET antagonist read-out. inhibition, % at 6.6 µM. 330,000 tested, 1.8% active; in the data active = inhibition mostly above about 38%, no sharp cut-off; inactive = mostly below about 40%;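 also: 0% = agonist challenge alone and 100% = reference antagonist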
GPR7 antag = GPR7 receptor antagonists, primary screen, cell-based, fluorescence, single concentration | GPR7-expressing cells, fluorescence antagonist assay | inhibition, % at 4.4 µM | 290,000 tested, 1.1% active | AID 1861, 2009 | Neuropeptides B/W receptor type 1 (Homo sapiens), P48145; in the data active = inhibition above about 16%, passing the limit was not always enough;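 also: cells stimulated with the agonist NPW; 0% = agonist with vehicle and 100% = vehicle without agonist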
Target sequence (P48145 whole entry, looked up): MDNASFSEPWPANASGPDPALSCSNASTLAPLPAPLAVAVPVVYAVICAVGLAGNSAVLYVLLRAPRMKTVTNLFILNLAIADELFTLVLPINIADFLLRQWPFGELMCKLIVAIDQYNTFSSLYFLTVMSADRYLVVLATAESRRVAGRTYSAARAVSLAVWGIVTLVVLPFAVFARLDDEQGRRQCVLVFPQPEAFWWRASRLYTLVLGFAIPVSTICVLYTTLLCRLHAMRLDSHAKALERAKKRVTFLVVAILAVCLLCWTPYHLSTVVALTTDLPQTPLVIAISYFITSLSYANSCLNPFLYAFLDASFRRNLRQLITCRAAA
OX1R antag-2 = OX1R (HCRTR1) antagonists, primary screen, fluorescence, CHO/OX1R cells, Fluo-8 calcium, orexin A. 330,000 tested, 0.43% active. AID 434989, 2010. Fluo-8 calcium fluorescence. Orexin/Hypocretin receptor type 1 (Homo sapiens), O43613. inhibition, % at 5 µM;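 active = inhibition above its plate's threshold, mean inhibition of all tested compounds on the plate plus 3 SD, cut at about 37% in these data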;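 also: 0% = orexin A challenge wells and 100% = SB-334867-A antagonist wells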
CHO parental Ca = ATP-evoked calcium signal inhibitors, parental CHO, primary screen, counter-screen for OX1R antagonist project, cell-based, fluorescence, Fluo-8 calcium dye; 330,000 tested, 0.63% active; parental CHO-K1, ATP-induced calcium, Fluo-8 fluorescence; inhibition, % at 5.6 µM;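 active = inhibition above that plate's mean sample inhibition plus 3 SD, cut at about 26% in these data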;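 also: 0% = ATP-challenged DMSO wells and 100% = DMSO wells without ATP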
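Material: parental CHO cells / Compound: single nominal dose of 5.6 µM per compound / Signal: Fluo-8 fluorescence / Replicates: singlicate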
TAAR1 agonist = human TAAR1 agonists, primary screen, Fluo-8 calcium fluorescence, CHO RD-HGA16 cells; Trace amine-associated receptor 1 (Homo sapiens), Q96RJ0; vehicle wells 0%, saturating PEA agonist 100%; activation, % at 3 µM; 360,000 tested, 0.99% active;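 active = activation above the mean activation of all test compounds in the run plus 3 SD, cut at about 38% in these data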
Target sequence (Q96RJ0 whole entry, looked up): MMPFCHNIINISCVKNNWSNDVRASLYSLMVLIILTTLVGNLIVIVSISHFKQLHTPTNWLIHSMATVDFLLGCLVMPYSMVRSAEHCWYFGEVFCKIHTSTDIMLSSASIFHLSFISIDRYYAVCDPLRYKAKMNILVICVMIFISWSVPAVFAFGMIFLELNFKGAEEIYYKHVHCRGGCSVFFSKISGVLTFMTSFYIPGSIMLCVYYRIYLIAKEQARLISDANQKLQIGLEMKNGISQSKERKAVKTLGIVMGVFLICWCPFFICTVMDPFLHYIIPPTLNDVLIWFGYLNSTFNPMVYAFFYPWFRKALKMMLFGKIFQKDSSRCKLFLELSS
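test system = CHO RD-HGA16 cells carrying human TAAR1 plus Gα16 | schedule = 17-24 h seeding, 75 min 37 °C dye, 30 min RT | compound dosing = 3 µM single concentration | control set = DMSO and PEA EC100 | replicates = n 1 | signal = Fluo-8 fluorescence, 5 s baseline then 140 s kinetic read | measure = percent activation vs PEA EC100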
TAAR1 antag = human TAAR1 antagonists, primary screen, Fluo-8 calcium fluorescence, CHO RD-HGA16 cells; antagonist; inhibition, % at 3 µM; 360,000 tested, 1.5% active; AID 624466, 2012;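 active = inhibition above a per-plate cutoff, the mean inhibition of test compounds on that plate plus 3 SD, cut at about 49% in these data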;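 also: 0% = DMSO plus EC80 beta-PEA response and 100% = DMSO alone without agonist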
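Assay system: RD-HGA16 CHO cells with stable hTAAR1 and Gα16 / Reagent: EC80 β-phenethylamine stimulus / Doses: 3 µM, single point / Timing: dye loading 75 min at 37 °C, then 30 min room temperature / Measured by: Fluo-8 intracellular calcium dye fluorescence, real-time kinetic reads / Controls: vehicle wells and EC80 agonist wells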
* hit, by the source's call; · = no result shown.

SMILES	OX1R antag-1	GPR7 antag	OX1R antag-2	CHO parental Ca	TAAR1 agonist	TAAR1 antag
O=C(NCc1cccnc1)c1ccc(-c2ccc(Cl)cc2)o1	16	9	-21	-16	0	3
c1ccc2c(CCNc3ncnc4nc[nH]c34)cccc2c1	22	8	28	34*	25	67*
CC(C)(C)c1ccc(OCCn2nc(C(=O)O)c3ccccc3c2=O)cc1	21	-23	46*	29*	6	49*
O=C(Nc1ccccc1Cl)C1CCCN(S(=O)(=O)c2cccc3cccnc23)C1 (centres undefined)	42	-9	-26	-25	7	24
Nc1c(Cl)ncnc1N/N=C/c1ccccn1	92*	-4	1	-6	0	8
Cc1ccsc1C(=O)OCC(=O)Nc1sccc1C(N)=O	47	2	-20	-11	42*	24
N#Cc1c(NC(=S)NC(=O)c2ccccc2)sc2c1CCN(CCc1ccccc1)C2	26	17	36	36*	·	·
CN(C)S(=O)(=O)Oc1ccsc1C(=O)Nc1cccc(Cl)c1	3	-4	-1	-4	-1	18
Cc1ccc(S(=O)(=O)N2CCN(c3ccnc4cc(Cl)ccc34)CC2)cc1C	55	-15	25	37*	8	14
COc1ccc(-c2cc(C(=O)NCc3ccco3)c3ccccc3n2)cc1OC	11	·	-21	-21	9	39
COc1cccc(-c2nc(NCc3ccco3)c3ccccc3n2)c1O	29	-16	-20	-5	17	-12
Cc1ccc(Sc2ncccc2[N+](=O)[O-])cc1	1	-5	-8	-11	-4	-11
COc1ccc(OC)c(S(=O)(=O)NCc2nc3nc(C)cc(C)n3n2)c1	-1	-13	-2	-3	1	-24
C=CC[C@]12C[C@@]3(O[C@H](c4ccccn4)N=C3C[C@H](c3ccc(OC)cc3)[C@H]1C)N(C1CCN(Cc3ccccc3)CC1)C2=O	·	·	·	·	2	-53
c1ccc(-n2nnnc2-c2cnc(-c3ccncc3)nc2-c2cccs2)cc1	46*	-14	21	-11	-2	7
NC(=O)Cc1nc(-c2ccc(F)cc2)cs1	0	-8	-4	0	9	8
COc1ccccc1C(=O)N1CCN(C(=O)[C@@H](Cc2ccccc2)NC(=O)[C@H]2O[C@@H](n3ccc(N)nc3=O)[C@H](O)[C@@H]2O)CC1	·	·	·	·	0	4
CC1=NN(c2ccccc2)C(=O)/C1=C\C=C1\N(C)c2ccccc2C1(C)C	33	25	50*	24	54*	19
O=C(CCCCn1ccc(=O)[nH]c1=O)Nc1ccc(O)c(C(=O)O)c1	·	·	·	·	3	-5
CCC(=O)NCCSc1c[nH]c2ccccc12	8	-7	-1	-4	5	0
COc1ccc(O)c(-c2cn[nH]c2-c2cccs2)c1	11	20*	-10	-1	-3	4
COc1ccc(C(OCC(O)CNCCc2ccc(S(N)(=O)=O)cc2)c2ccc(OC)cc2)cc1 (centres undefined)	5	17	-19	0	3	-7
CN(C)c1ccc(N2C(=NC(=O)CCC3CCCC3)SC3CS(=O)(=O)CC32)cc1 (centres undefined)	2	-17	-10	-14	0	-9
Cc1ccc(-n2nnnc2-c2cnc(-c3cccnc3)nc2C(F)(F)F)cc1	40	-1	-20	-11	13	27
COc1ccc(NS(=O)(=O)c2cccc(C(=O)OCC(=O)Nc3cc(C)on3)c2)cc1	28	10	-16	-16	6	-1
SMILES	OX1R antag-1	GPR7 antag	OX1R antag-2	CHO parental Ca	TAAR1 agonist	TAAR1 antag
CCCc1nnc(NC(=O)Cn2c(=O)oc3ccccc32)s1	-2	-10	-16	2	20	12
O=C(N/N=C/c1ccc(Cl)c([N+](=O)[O-])c1)C1CC1	59*	3	8	1	7	-2
O=C1NC[C@@H](CCCCN2C[C@H](Cc3ccc(O)cc3)N(CCc3ccccc3)C(=O)C2=O)N(CCc2ccc(O)cc2)C1=O	·	·	·	·	2	-10
CCCCCc1nc2sc3c(c2c(=O)n1NC(=O)c1ccc([N+](=O)[O-])cc1)CC(C)(C)OC3	53*	-13	-30	0	7	25
N#CC(/C(=N/S(=O)(=O)c1cccs1)c1ccccc1)c1nc2ccccc2[nH]1 (centres undefined)	43*	4	-18	-12	15	30
Cc1ccc(S(=O)(=O)NCC(=O)N(CC(=O)NC2CCCC2)c2ccc3c(c2)OCCO3)cc1	·	-13	·	·	14	-19
Fc1ccc(COc2ccccc2CNCc2ccncc2)cc1	1	-6	-20	1	4	-13
CCOC(=O)c1c(NC(=O)CSc2nnc(-c3c[nH]c4ccccc34)n2CCOC)sc2c1CCCC2	41*	1	12	2	-1	-13
O=C(CSc1nnc2ccc(-c3cccnc3)nn12)Nc1ccc(F)cc1	29	·	-10	-8	1	-12
O=C(OCc1ccccc1)N1CCC2CC1c1cc(-c3cc4ccccc4o3)ccc12 (centres undefined)	·	·	·	·	1	-21
COc1ccc(C(=O)NC(C(=O)OCC(=O)Nc2sccc2C(N)=O)C(C)C)cc1 (centres undefined)	8	·	-10	-17	10	34
C=CCN1C(=O)C2(NNc3ccccc3O2)c2ccccc21 (centres undefined)	7	2	30	32*	1	6
NS(=O)(=O)c1cccc(NC(=O)CSc2n[nH]c(-c3ccccc3Br)n2)c1	·	·	·	·	2	10
COC(=O)CCC(=O)N1CCC(Oc2cccc(C(=O)NCc3ccccn3)c2)CC1	·	·	·	·	2	-4
COc1ccc(OC2C(=O)N(Cc3ccc4c(c3)OCO4)C2c2cccs2)cc1 (centres undefined)	17	-8	58*	41*	9	56*
Cc1cc(N2CCN(CC(C)(C)O)C[C@@H]2C)ccc1N1CCN(CC(C)(C)O)[C@@H](C)C1	·	·	·	·	1	-9
CCOC(=O)C1(C)CCN1C(=O)c1csnn1 (centres undefined)	·	·	·	·	4	-3
O=C(Cc1cccs1)NCCSc1c(-c2ccc(Cl)cc2)[nH]c2ccccc12	14	19*	-20	-3	1	49*
COC(=O)[C@]12C[C@H](CC(=O)NCCCN3CCCC3=O)C(=O)N(Cc3ccccc3)C1=C[C@H](C(C)(C)C)O[C@@H]2C	·	·	·	·	2	-11
Cc1ccc2nc(C(C)O)[nH]c2c1 (centres undefined)	11	-2	1	45*	2	-18
O=C(c1ccccn1)N(Cc1ccco1)C1(C(=O)Nc2ccc(Br)cc2)CCCCC1	·	·	·	·	-2	0
